Measured values as given in ChEMBL document CHEMBL2010762, “Synthesis of novel 9-O-N-aryl/aryl-alkyl amino carbonyl methyl substituted berberine analogs and evaluation of DNA binding aspects” (Bioorg Med Chem, 2012).
Activity calls are given as the source filed them. No cut-off for these calls is given here.

Key:
Type in all cases: nucleic-acid assay
Details in all cases: Bos taurus
Nucleic Acid [1] = assay: Binding affinity to calf thymus DNA in citrate-phosphate buffer at pH 7 by circular dichroism spectral analysis
Outline: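 CD spectra of CT DNA titrated with increasing alkaloid in 10 mM CP buffer pH 7.0 at 20 °C. Output is molar ellipticity, [θ] = [θ]obs/10lC.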

Nucleic Acid [2] = assay: Binding affinity to calf thymus DNA assessed as change in melting temperature by thermal denaturation assay
Outline: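 CT DNA alone or with alkaloid, 10 mM citrate-phosphate buffer pH 7.0. Absorbance at 260 nm was followed while heating from 20 to 100 °C at 0.5 °C/min in 1 cm quartz cuvettes. ΔTm was taken at saturation.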

Nucleic Acid [3] = assay: Binding affinity to calf thymus DNA assessed as fluorescence quenching by fluorescence spectroscopy analysis
Outline: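 Ferrocyanide quenching of alkaloid fluorescence, free and bound to CT DNA, at constant P/D (base pair/alkaloid). KCl and K4[Fe(CN)6] solutions were mixed in different ratios at fixed total ionic strength in 10 mM CP buffer pH 7.0. Intensity was read against rising ferrocyanide. Stern–Volmer quenching constant (Ksv). At least four measurements were averaged per set.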

Nucleic Acid [4] = assay: Binding affinity to calf thymus DNA in citrate-phosphate buffer at pH 7 assessed as change in viscosity by hydrodynamic method
Outline: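 Relative viscosity of CT DNA in 10 mM CP buffer pH 7.0 at 20 °C with increasing alkaloid (varying D/P), mixed by slow nitrogen bubbling. Flow times were measured in triplicate to 0.01 s. Contour length increase (L/Lo) was plotted against r.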

| Compound | Activity (Nucleic Acid [1]) | ΔTm (Nucleic Acid [2]) | KSV (Nucleic Acid [3]) | Activity (Nucleic Acid [4]) |
| --- | --- | --- | --- | --- |
| COc1ccc2cc3[n+](cc2c1OC)CCc1cc2c(cc1-3)OCO2.[Cl-] [BERBERINE CHLORIDE] | Active | 9 °C | 90 M⁻¹ | Active |
| COc1ccc2cc3[n+](cc2c1OCC(=O)Nc1ccccc1)CCc1cc2c(cc1-3)OCO2.[Cl-] | Active | 15.5 °C | 57 M⁻¹ | Active |
| COc1ccc2cc3[n+](cc2c1OCC(=O)NCc1ccccc1)CCc1cc2c(cc1-3)OCO2.[Cl-] |  | 14 °C | 48 M⁻¹ | Active |
| COc1ccc2cc3[n+](cc2c1OCC(=O)NCCc1ccccc1)CCc1cc2c(cc1-3)OCO2.[Cl-] |  | 12 °C | 37 M⁻¹ | Active |
